{
  "source": "ChEMBL document CHEMBL3244269",
  "about": "“Synthesis of carboxyarylindoles and benzofurans as nonsteroidal antiinflammatory agents” (J Med Chem, 1977)",
  "key": {"Rattus norvegicus [1]": {"system": "Rattus norvegicus", "assay": "Antiinflammatory activity in Wistar rat assessed as inhibition of carrageenan-induced paw edema at 200 mg/kg, po administered 30 mins prior challenge measured after 3 hrs relative to placebo-control", "assay_type": "functional", "summary_of_the_method": "(§1)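 Fasted male Wistar rats, eight per group, dosed orally with 200 mg/kg as a saline-Tween 80 suspension (10 mL/kg), or placebo. After 30 min, 0.1 cm³ of 1% carrageenan in distilled water was injected into the left hind paw plantar surface. Paw volume was read by mercury displacement then and 3 h later. Mean volume increase was compared with placebo as percent inhibition.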"}, "Rattus norvegicus [2]": {"system": "Rattus norvegicus", "assay": "Toxicity in carrageenan-induced Wistar rat assessed as increase in paw edema at 200 mg/kg, po administered 30 mins prior challenge measured after 3 hrs relative to placebo-control", "assay_type": "organism-based", "set-up": "dose 200 mg/kg, route oral", "conditions": "in vivo", "summary_of_the_method": "as §1"}},
  "data": [
    {"smiles": "COC(=O)c1cc(-c2cc3c(n2-c2ccccc2)CCc2ccccc2-3)ccc1O", "values": [
      {"measurement": "inhibition in vivo at 200 mg/kg", "setting": "Rattus norvegicus [1]", "value": 21.7, "unit": "%"},
      {"measurement": "Activity", "setting": "Rattus norvegicus [2]", "value": "Toxic"}
    ]},
    {"smiles": "O=C(O)c1cc(-c2cc3c(n2-c2ccccc2)CCc2ccccc2-3)ccc1O", "values": [
      {"measurement": "inhibition in vivo at 200 mg/kg", "setting": "Rattus norvegicus [1]", "value": 37.5, "unit": "%"}
    ]},
    {"smiles": "O=C(O)c1cc(-c2cc3c(n2-c2ccccc2)CCCC3)ccc1O", "values": [
      {"measurement": "inhibition in vivo at 200 mg/kg", "setting": "Rattus norvegicus [1]", "value": 25.8, "unit": "%"}
    ]},
    {"smiles": "CCCCn1c(-c2ccc(O)c(C(=O)O)c2)cc2c1CCCC2", "values": [
      {"measurement": "inhibition in vivo at 200 mg/kg", "setting": "Rattus norvegicus [1]", "value": 41, "unit": "%"}
    ]},
    {"smiles": "COC(=O)c1cc(-c2cc3c(o2)CCCC3)ccc1O", "values": [
      {"measurement": "inhibition in vivo at 200 mg/kg", "setting": "Rattus norvegicus [1]", "value": 9.8, "unit": "%"},
      {"measurement": "Activity", "setting": "Rattus norvegicus [2]", "value": "Toxic"}
    ]},
    {"smiles": "O=C(O)c1cc(-c2cc3c(o2)CCCC3)ccc1O", "values": [
      {"measurement": "inhibition in vivo at 200 mg/kg", "setting": "Rattus norvegicus [1]", "value": 21.5, "unit": "%"}
    ]},
    {"smiles": "O=C(O)c1cc(-n2c(-c3ccccc3)cc3c2CCCC3)ccc1O", "values": [
      {"measurement": "inhibition in vivo at 200 mg/kg", "setting": "Rattus norvegicus [1]", "value": 64, "unit": "%"}
    ]},
    {"smiles": "CC(=O)Oc1ccccc1C(=O)O", "note": "[ASPIRIN]", "values": [
      {"measurement": "inhibition in vivo at 200 mg/kg", "setting": "Rattus norvegicus [1]", "value": 65.3, "unit": "%"}
    ]},
    {"smiles": "O=C(O)c1cc(-n2c(-c3ccccc3)cc3c2CCc2ccccc2-3)ccc1O", "note": "[FENDOSAL]", "values": [
      {"measurement": "inhibition in vivo at 200 mg/kg", "setting": "Rattus norvegicus [1]", "value": 64.2, "unit": "%"}
    ]}
  ]
}
